# Test results from ChEMBL document CHEMBL3112393, “Structure-based design, synthesis and biological evaluation of diphenylmethylamine derivatives as novel Akt1 inhibitors” (Eur J Med Chem, 2014).
# Calls of active or inactive are those of the source. The rule behind the calls is not given here.
# Assays:
# [1] = molecular target: T1, RAC-alpha serine/threonine-protein kinase (Homo sapiens, UniProt P31749); assay: Inhibition of Akt1 (unknown origin) using ATP/eNOS as substrate preincubated for 5 mins followed by substrate addition measured after 30 mins by fluorescence polarization assay
# T1 sequence (P31749 whole entry): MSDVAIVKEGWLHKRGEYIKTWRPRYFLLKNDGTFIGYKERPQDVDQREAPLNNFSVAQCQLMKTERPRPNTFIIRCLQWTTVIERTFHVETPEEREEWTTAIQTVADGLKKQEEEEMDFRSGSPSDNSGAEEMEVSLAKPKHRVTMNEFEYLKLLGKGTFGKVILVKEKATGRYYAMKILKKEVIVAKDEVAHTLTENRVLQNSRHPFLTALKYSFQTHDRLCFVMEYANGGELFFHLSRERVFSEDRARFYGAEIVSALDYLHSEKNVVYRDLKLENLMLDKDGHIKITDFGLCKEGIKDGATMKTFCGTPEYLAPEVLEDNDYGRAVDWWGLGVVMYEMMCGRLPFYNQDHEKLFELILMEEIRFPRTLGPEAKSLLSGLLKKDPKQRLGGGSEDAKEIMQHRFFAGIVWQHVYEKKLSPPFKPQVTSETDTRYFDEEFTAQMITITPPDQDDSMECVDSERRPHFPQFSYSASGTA
# [2] = system: OVCAR-8; assay: Antiproliferative activity against human OVCAR8 cells after 72 hrs by MTT assay; type: functional, cell-based; settings: OVCAR-8, 72 h
# Outline: (§1)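 MTT assay: cells seeded at 4000 per well, attached overnight, exposed to compound over 1.0–100.0 range for 72 h. MTT then added, 4 h more at 37 °C. Formazan dissolved in DMSO, absorbance at 570 nm. Triplicate wells in three independent experiments. IC50 from dose-effect analysis.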
# [3] = system: HL-60; assay: Antiproliferative activity against human HL60 cells after 72 hrs by MTT assay; type: functional, cell-based; settings: HL-60, 72 h; outline: as §1
# [4] = system: HCT-116; assay: Antiproliferative activity against human HCT116 cells after 72 hrs by MTT assay; type: functional, cell-based; settings: HCT-116, 72 h; outline: as §1
# [5] = molecular target: T1, RAC-alpha serine/threonine-protein kinase; assay: Inhibition of Akt1 (unknown origin) using ATP/eNOS as substrate at 10 uM preincubated for 5 mins followed by substrate addition measured after 30 mins by fluorescence polarization assay
# Outline: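 Competitive fluorescence polarization kinase assay. 4 ng Akt1 in 2.5× kinase buffer (62.5 mM Tris-HCl pH 7.5, 25 mM MgCl₂, 12.5 mM β-glycerophosphate, 0.25 mM Na₃VO₄, 5 mM DTT) preincubated with DMSO vehicle or compound for 5 min at room temperature. ATP/eNOS substrate cocktail then added. Reaction stopped with 50 mM EDTA (pH 8.0), activity read per kit instructions. Single-point inhibition measured at 10.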
# [6] = molecular target: T2, Aurora kinase A (Homo sapiens) (UniProt O14965); assay: Inhibition of Aurora A (unknown origin) at 0.8 ug/ml
# T2 sequence (whole entry): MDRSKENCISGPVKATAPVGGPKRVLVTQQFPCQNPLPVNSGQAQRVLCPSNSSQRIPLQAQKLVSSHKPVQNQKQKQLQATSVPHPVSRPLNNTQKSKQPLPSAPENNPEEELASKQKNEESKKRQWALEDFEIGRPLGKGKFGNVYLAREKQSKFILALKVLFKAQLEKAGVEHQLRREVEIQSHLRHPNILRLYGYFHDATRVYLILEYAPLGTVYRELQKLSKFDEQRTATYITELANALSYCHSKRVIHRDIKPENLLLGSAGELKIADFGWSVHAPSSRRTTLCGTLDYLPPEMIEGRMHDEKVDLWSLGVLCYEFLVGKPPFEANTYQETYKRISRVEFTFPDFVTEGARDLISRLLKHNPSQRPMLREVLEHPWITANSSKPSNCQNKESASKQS
# [7] = molecular target: T1, RAC-alpha serine/threonine-protein kinase; assay: Inhibition of Akt1 in human OVCAR8 cells assessed as effect on total GSK3beta level at 1 uM by Western blotting analysis; type: cell-based; settings: OVCAR-8
# Outline: (§2)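 OVCAR-8 cells treated, washed with ice-cold PBS, lysed in buffer with NaF, β-glycerophosphate and PMSF. Lysate cleared at 13,000 rpm for 30 min at 4 °C, protein measured by Bradford. 40–80 of lysate protein run on SDS-PAGE and transferred to nitrocellulose. Blots probed with primary antibodies, then HRP secondaries, detected by ECL.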
# [8] = molecular target: T1, RAC-alpha serine/threonine-protein kinase; assay: Inhibition of Akt1-mediated phosphorylation at Ser473 in human OVCAR8 cells at 1 uM by Western blotting analysis; type: cell-based; settings: OVCAR-8; outline: as §2
# [9] = molecular target: T3, Serine/threonine-protein kinase B-raf (Homo sapiens, UniProt P15056); assay: Inhibition of BRAF1 (unknown origin)
# T3 sequence (P15056 whole entry): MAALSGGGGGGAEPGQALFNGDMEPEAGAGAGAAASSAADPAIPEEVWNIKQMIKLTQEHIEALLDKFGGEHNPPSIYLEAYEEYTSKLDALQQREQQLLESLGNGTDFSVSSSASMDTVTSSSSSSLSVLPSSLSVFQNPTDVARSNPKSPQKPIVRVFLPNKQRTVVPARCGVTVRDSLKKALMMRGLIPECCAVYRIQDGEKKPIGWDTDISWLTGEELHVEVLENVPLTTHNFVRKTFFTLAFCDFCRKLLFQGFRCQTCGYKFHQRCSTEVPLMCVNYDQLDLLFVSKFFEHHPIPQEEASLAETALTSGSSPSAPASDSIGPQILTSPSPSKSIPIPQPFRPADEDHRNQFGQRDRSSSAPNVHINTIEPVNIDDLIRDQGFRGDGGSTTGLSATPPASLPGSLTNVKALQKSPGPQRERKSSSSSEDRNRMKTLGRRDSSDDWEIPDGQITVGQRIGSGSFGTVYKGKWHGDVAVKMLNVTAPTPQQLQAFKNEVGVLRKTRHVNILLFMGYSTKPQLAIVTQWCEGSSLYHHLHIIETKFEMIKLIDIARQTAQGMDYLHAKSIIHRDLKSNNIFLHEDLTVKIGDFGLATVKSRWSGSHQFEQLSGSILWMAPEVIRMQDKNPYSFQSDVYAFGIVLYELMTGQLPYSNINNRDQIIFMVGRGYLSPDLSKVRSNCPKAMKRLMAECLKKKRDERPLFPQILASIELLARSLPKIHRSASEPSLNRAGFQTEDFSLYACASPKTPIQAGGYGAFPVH
# [10] = organism: Homo sapiens; assay: Inhibition of Drak (unknown origin) at 0.8 ug/ml
# [11] = molecular target: Glycogen synthase kinase-3 beta (Homo sapiens) (UniProt P49841); assay: Inhibition of GSK3beta (unknown origin) at 0.8 ug/ml
# Chain of Glycogen synthase kinase-3 beta (Homo sapiens) (P49841 whole entry, looked up): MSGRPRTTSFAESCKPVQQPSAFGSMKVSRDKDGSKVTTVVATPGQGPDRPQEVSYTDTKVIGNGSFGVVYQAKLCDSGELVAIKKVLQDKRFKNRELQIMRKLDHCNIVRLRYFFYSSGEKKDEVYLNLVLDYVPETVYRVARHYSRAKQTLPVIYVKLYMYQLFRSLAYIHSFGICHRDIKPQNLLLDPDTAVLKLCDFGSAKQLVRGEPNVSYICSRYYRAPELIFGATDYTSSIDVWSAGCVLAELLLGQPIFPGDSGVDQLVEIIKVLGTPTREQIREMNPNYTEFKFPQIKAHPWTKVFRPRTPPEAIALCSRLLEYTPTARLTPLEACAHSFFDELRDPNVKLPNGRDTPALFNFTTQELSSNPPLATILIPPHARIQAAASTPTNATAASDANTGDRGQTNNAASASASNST
# [12] = molecular target: T1, RAC-alpha serine/threonine-protein kinase; assay: Inhibition of Akt1 in human OVCAR8 cells assessed as GSK3beta phosphorylation at 1 uM by Western blotting analysis; type: cell-based; settings: OVCAR-8; outline: as §2
# [13] = molecular target: Tyrosine-protein kinase JAK2 (Homo sapiens) (UniProt O60674); assay: Inhibition of JAK2 (unknown origin) at 0.8 ug/ml
# Chain of Tyrosine-protein kinase JAK2 (Homo sapiens) (O60674 whole entry): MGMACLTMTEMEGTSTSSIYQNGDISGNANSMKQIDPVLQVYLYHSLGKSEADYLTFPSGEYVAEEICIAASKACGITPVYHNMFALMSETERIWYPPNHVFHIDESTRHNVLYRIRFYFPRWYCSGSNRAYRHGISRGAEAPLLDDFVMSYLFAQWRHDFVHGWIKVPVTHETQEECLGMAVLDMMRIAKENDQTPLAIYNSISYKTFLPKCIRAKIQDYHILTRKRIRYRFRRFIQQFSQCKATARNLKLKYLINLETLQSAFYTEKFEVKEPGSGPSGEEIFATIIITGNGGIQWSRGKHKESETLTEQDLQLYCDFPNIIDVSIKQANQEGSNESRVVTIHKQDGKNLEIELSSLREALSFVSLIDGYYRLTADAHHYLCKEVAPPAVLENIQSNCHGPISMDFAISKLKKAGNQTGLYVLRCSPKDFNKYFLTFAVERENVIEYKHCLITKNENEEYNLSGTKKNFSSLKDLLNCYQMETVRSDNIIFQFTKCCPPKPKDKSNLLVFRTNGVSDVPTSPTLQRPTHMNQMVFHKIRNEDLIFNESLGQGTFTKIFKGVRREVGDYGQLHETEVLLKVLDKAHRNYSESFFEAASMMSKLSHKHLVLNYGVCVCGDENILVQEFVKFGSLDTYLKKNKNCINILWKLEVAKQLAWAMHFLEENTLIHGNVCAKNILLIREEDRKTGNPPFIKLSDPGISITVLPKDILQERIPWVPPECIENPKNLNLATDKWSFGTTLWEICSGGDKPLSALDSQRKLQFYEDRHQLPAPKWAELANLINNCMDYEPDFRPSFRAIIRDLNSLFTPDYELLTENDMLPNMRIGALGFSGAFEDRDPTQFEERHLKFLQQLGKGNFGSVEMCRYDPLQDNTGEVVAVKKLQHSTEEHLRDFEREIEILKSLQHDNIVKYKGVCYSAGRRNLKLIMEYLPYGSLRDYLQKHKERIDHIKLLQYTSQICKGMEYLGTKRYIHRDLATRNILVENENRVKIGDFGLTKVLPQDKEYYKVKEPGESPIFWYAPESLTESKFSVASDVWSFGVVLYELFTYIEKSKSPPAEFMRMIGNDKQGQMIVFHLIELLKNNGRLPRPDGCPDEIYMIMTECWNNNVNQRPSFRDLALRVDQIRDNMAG
# [14] = system: OVCAR-8; assay: Induction of apoptosis in human OVCAR8 cells assessed as accumulation at sub-G1 phase at 20 uM after 48 hrs by annexin V-FITC/propidium iodide staining-based FACS flow cytometric analysis (reference value: 1.2%); type: functional
# Outline: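 OVCAR-8 cells (5 × 10⁴ cells/ml, 5 ml) grown in 25 cm² flasks, treated with vehicle or compound for 48 h. Cells harvested, washed twice with ice-cold PBS, stained with annexin V-FITC/propidium iodide, analysed by flow cytometry.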
# [15] = molecular target: Tyrosine-protein kinase SYK (Homo sapiens) (UniProt P43405); assay: Inhibition of SYK (unknown origin) at 0.8 ug/ml
# [16] = molecular target: T4, Inhibitor of nuclear factor kappa-B kinase subunit beta (Homo sapiens) (UniProt O14920); assay: Inhibition of IKKbeta (unknown origin) at 0.8 ug/ml
# T4 sequence (whole entry): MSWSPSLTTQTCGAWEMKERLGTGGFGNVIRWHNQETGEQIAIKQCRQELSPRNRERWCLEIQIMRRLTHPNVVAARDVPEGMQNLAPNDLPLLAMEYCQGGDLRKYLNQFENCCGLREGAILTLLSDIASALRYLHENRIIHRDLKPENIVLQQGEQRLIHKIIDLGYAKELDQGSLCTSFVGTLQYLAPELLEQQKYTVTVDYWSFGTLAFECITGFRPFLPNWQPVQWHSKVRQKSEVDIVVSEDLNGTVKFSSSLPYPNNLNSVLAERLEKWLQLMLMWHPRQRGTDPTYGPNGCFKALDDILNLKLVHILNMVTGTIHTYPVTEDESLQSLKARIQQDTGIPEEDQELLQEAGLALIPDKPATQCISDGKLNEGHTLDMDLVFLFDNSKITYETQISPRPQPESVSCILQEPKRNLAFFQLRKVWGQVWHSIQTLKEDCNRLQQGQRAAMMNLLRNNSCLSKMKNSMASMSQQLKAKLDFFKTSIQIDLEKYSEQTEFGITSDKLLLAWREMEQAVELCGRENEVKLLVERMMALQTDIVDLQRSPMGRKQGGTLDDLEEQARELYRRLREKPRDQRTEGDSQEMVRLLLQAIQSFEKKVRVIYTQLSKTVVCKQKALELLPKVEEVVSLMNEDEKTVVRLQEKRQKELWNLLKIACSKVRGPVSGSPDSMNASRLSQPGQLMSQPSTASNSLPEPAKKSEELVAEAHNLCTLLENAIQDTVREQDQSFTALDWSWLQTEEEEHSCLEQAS
# [17] = Inhibition of Drak (unknown origin); design: species or system Homo sapiens
# [18] = molecular target: T3, Serine/threonine-protein kinase B-raf
smiles,measurement,setting,value
CC(C)NC(c1ccc(Cl)cc1)c1ccc(-c2ccncc2)cc1 (stereo unspecified),IC50,[1],0.22 µM
same,IC50,[2],22.8 µM
same,IC50,[3],13.9 µM
same,IC50,[4],17.3 µM
CC(C)(C)NC(c1ccc(Cl)cc1)c1ccc(-c2ccncc2)cc1 (stereo unspecified),IC50,[1],0.17 µM
same,IC50,[2],16.1 µM
same,IC50,[3],3.9 µM
same,IC50,[4],14.4 µM
Clc1ccc(C(NC2CC2)c2ccc(-c3cn[nH]c3)cc2)cc1 (stereo unspecified),IC50,[1],0.48 µM
same,IC50,[2],7.9 µM
same,IC50,[3],7.8 µM
same,IC50,[4],15.6 µM
Clc1ccc(C(Nc2ccccc2)c2ccc(-c3cn[nH]c3)cc2)cc1 (stereo unspecified),inhibition,[5],29%
CC(C)NC(c1ccc(Cl)cc1)c1ccc(-c2cn[nH]c2)cc1 (stereo unspecified),IC50,[1],0.37 µM
same,IC50,[2],12.2 µM
same,IC50,[3],10.7 µM
same,IC50,[4],11.6 µM
CC(C)NC(c1ccc(Cl)cc1)c1ccc(-c2ncnc3nc[nH]c23)cc1 (stereo unspecified),IC50,[1],0.16 µM
same,IC50,[2],17 µM
same,IC50,[3],13.2 µM
same,IC50,[4],8.5 µM
CC(C)CNC(c1ccc(Cl)cc1)c1ccc(-c2cn[nH]c2)cc1 (stereo unspecified),IC50,[1],0.9 µM
same,IC50,[2],8.1 µM
same,IC50,[3],5.4 µM
same,IC50,[4],14.1 µM
Clc1ccc(C(Nc2ccccc2)c2ccc(-c3ccncc3)cc2)cc1 (stereo unspecified),inhibition,[5],26%
CC(C)CNC(c1ccc(Cl)cc1)c1ccc(-c2cccnc2)cc1 (stereo unspecified),inhibition,[5],10%
OCCNC(c1ccc(Cl)cc1)c1ccc(-c2cn[nH]c2)cc1 (stereo unspecified),IC50,[1],0.65 µM
same,IC50,[2],34.7 µM
same,IC50,[4],27.6 µM
Clc1ccc(C(NC2CCCCC2)c2ccc(-c3cccnc3)cc2)cc1 (stereo unspecified),inhibition,[5],20%
CC(C)(C)NC(c1ccc(Cl)cc1)c1ccc(-c2cccnc2)cc1 (stereo unspecified),inhibition,[5],19%
CC(C)CNC(c1ccc(Cl)cc1)c1ccc(-c2ccncc2)cc1 (stereo unspecified),IC50,[1],1.43 µM
same,IC50,[2],16.3 µM
same,IC50,[3],3.3 µM
same,IC50,[4],15.5 µM
Clc1ccc(C(NC2CC2)c2ccc(-c3ncnc4[nH]cnc34)cc2)cc1 (stereo unspecified),IC50,[1],0.47 µM
same,IC50,[2],30.6 µM
same,IC50,[3],11.9 µM
same,IC50,[4],13.4 µM
Clc1ccc(C(NCc2ccccc2)c2ccc(-c3cn[nH]c3)cc2)cc1 (stereo unspecified),IC50,[1],1.32 µM
same,IC50,[2],11.9 µM
same,IC50,[3],5.3 µM
same,IC50,[4],8.3 µM
O=S(=O)(NCCNC/C=C/c1ccc(Br)cc1)c1cccc2cnccc12,IC50,[2],10.5 µM
same,IC50,[3],11.4 µM
same,IC50,[4],15.7 µM
Clc1ccc(C(NC2CCCCC2)c2ccc(-c3cn[nH]c3)cc2)cc1 (stereo unspecified),IC50,[1],1.1 µM
same,IC50,[2],5.5 µM
same,IC50,[3],2.1 µM
same,IC50,[4],26.8 µM
Clc1ccc(C(NCc2ccccc2)c2ccc(-c3ncnc4[nH]cnc34)cc2)cc1 (stereo unspecified),IC50,[1],0.74 µM
same,IC50,[2],12.5 µM
same,IC50,[3],12.1 µM
same,IC50,[4],16.2 µM
CC(C)(C)NC(c1ccc(Cl)cc1)c1ccc(-c2cn[nH]c2)cc1 (stereo unspecified),inhibition,[6],28.3%
same,IC50,[1],0.038 µM
same,inhibition,[7],inactive
same,inhibition,[8],Active
same,IC50,[9],0.88 µM
same,inhibition,[10],12%
same,inhibition,[11],7.2%
same,inhibition,[12],Active
same,IC50,[2],8.1 µM
same,inhibition,[13],19.5%
same,IC50,[3],5.3 µM
same,Activity,[14],66.8%
same,IC50,[4],8.9 µM
same,inhibition,[15],0.98%
same,inhibition,[16],1.8%
Clc1ccc(C(NC2CCCCC2)c2ccc(-c3ccncc3)cc2)cc1 (stereo unspecified),IC50,[1],1.26 µM
same,IC50,[2],15.6 µM
same,IC50,[3],3.2 µM
same,IC50,[4],12.4 µM
NCCNC(c1ccc(Cl)cc1)c1ccc(-c2cn[nH]c2)cc1 (stereo unspecified),IC50,[1],0.82 µM
same,IC50,[2],11.1 µM
same,IC50,[4],10.7 µM
CN[C@@H]1C[C@H]2O[C@@](C)([C@@H]1OC)n1c3ccccc3c3c4c(c5c6ccccc6n2c5c31)C(=O)NC4 [STAUROSPORINE],IC50,[17],0.026 µM
same,IC50,[18],0.015 µM
CC(C)CNC(c1ccc(Cl)cc1)c1ccc(-c2ncnc3nc[nH]c23)cc1 (stereo unspecified),IC50,[1],0.74 µM
same,IC50,[2],9.9 µM
same,IC50,[3],5.3 µM
same,IC50,[4],7.7 µM
Clc1ccc(C(NC2CCCCC2)c2ccc(-c3ncnc4[nH]cnc34)cc2)cc1 (stereo unspecified),IC50,[1],0.64 µM
same,IC50,[2],8.6 µM
same,IC50,[3],11 µM
same,IC50,[4],14.4 µM
Clc1ccc(C(NCc2ccccc2)c2ccc(-c3ccncc3)cc2)cc1 (stereo unspecified),IC50,[1],1.25 µM
same,IC50,[2],18.5 µM
same,IC50,[3],12.5 µM
same,IC50,[4],16.3 µM
